What is called viability is a read-out of living cells in per cent, often relative to untreated cells. In general, inhibition refers to the relative decrease from the control value, in per cent.

Active and inactive are the calls of the source.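 The calls were made as follows, unless noted: active = viability at or below 10% of carrier control in both of two separate runs; inconclusive = viability at or below 10% in only one of the two runs; inactive = the rest.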

16 compounds from PubChem BioAssay can be followed below.

Assay [1] in a line: Her2 expression decrease, cell viability multiplex – SKBR3 breast tumor cells, AlphaScreen, ATP viability, primary screen (AID 461;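 active = Her2 level under about 52% in both replicate screens, with viability over 70% of control, limit read from the data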;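 as to Her2 level: lower value means less Her2 protein in the cells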;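 as to viability: percent of carrier control wells set as 100% viability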). Conditions: SKBR3 Her2 protein level, 18-24 h, measured here: SKBR3 viability, ATP luminescence, at 10 µM. In general terms: Bead proximity is the source of the signal in Alpha formats.
Assay [2] addresses Receptor tyrosine-protein kinase erbB-2 (Homo sapiens) (UniProt P04626). Described as above. As to conditions: 18-24 h, at 10 µM, stronger effect = lower value.
A short description of assay [3]: reduced viability of SK-BR-3 breast cancer cells – cell-based, 24 h, human, pilot screen (AID 572).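 Also: compound exposure lasted between 18 and 24 h rather than exactly 24 h; 100% = carrier-treated control wells.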 As to conditions: SK-BR-3 viability, CellTiter-Glo luminescence, at 10 µM, stronger effect = lower value. (In general: In ATP-based viability assays light output follows the ATP content of the culture.)
The nature of assay [4]: HUVEC growth inhibition – cell-based, human, primary screen (AID 575;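 active = viability at or below 30% in both replicate assays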;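 also: 100% = median of untreated cell wells with 0.1% DMSO on each plate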). As to conditions: HUVEC proliferation, CellTiter-Glo luminescence, 72 h; at 10 µM; stronger effect = lower value. The gist of the method:
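Test system – primary HUVEC, no more than 12 passages · Dosing – one dose, 10 µM final, 0.1% DMSO · Times – 72 h treatment at 37 °C · Measured by – ATP-based CellTiter-Glo luminescent read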

Assay [5] can be described thus: H69AR cell proliferation blockers – human, duplicate replicates, primary screen (AID 580;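 active = viability at or under a set limit in both replicates, limit being median viability minus 3 SD, cut at about 48% in these data, passing the limit was not always enough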;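 also: 100% = mean luminescence of untreated wells and 0% = no signal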). Conditions: H69AR lung tumor cells viability, ATP luminescence, 72 h; at 10 µM; stronger effect = lower value.
Assay [6] in a line: MRP1 drug-resistance reversers in H69AR cells – cell-based, doxorubicin co-treatment, pilot screen (AID 601;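 active = viability loss from added drug above about 55%, and viability with drug at most 40%, in both replicates, limit read from the data, passing the limit was not always enough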). Conditions: CellTiter-Glo, 72 h, at 10 µM; for differential viability (reversal): stronger effect = higher value.
The nature of assay [7]: yeast transport mutant growth inhibition pilot in 384-well plates, post-Golgi transport modulator project (AID 636; in the data active = inhibition above about 31%). Conditions: absorbance 615 nm, about 18 h, stronger effect = higher value.
Assay [8] in a line: growth suppression of yeast trafficking mutant, preliminary HTS, modulators of trafficking downstream of Golgi apparatus project, 1536-format plate, OD 615 nm (AID 637; in the data active = inhibition above about 30%). As to conditions: yeast transport mutant growth, absorbance 615 nm, 18 h; stronger effect = higher value.
Setting [9] is: H69AR cells + 2 uM doxorubicin, measured here: viability with 2 uM doxorubicin, stronger effect = lower value.
Setting [10] is: H69AR cells, compound alone cytotoxicity.

Chain of Receptor tyrosine-protein kinase erbB-2 (Homo sapiens) (P04626 whole entry, looked up): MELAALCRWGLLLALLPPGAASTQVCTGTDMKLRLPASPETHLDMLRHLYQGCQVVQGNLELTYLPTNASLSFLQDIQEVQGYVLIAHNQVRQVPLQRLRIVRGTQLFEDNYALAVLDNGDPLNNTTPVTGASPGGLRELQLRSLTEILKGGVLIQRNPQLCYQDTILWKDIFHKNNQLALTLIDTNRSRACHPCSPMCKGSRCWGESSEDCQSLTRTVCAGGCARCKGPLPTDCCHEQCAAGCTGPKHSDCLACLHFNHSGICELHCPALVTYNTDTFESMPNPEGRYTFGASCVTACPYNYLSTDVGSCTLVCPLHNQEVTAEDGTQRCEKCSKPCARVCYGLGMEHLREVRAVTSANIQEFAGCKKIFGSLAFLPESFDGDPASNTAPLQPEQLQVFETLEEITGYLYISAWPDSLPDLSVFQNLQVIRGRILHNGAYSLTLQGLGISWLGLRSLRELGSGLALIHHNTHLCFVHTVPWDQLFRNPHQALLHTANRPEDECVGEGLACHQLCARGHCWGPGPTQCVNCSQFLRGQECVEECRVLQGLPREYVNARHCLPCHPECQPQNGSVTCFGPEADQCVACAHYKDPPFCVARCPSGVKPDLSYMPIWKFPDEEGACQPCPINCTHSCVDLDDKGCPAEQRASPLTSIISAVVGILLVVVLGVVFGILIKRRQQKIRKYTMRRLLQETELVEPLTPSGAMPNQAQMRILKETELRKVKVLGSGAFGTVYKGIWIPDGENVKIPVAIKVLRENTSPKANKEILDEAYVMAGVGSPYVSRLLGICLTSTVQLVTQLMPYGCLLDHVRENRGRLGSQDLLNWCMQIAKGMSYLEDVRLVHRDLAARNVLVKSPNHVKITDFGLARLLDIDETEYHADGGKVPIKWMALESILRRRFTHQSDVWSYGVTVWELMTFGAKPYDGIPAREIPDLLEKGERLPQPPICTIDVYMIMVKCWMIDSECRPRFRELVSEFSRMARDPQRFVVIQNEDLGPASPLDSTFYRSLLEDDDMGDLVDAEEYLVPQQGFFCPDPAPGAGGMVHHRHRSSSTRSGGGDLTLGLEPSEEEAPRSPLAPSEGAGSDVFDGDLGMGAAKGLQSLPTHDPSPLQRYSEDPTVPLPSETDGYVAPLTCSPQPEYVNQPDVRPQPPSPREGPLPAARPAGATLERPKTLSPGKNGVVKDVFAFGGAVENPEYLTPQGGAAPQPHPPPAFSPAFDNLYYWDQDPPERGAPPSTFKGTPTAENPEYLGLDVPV

As to `CCCn1c(O)c(CN2CCCC(C)C2)c(C)c(C#N)c1=O` (stereo not given), the viability in assay [1] was 102%; in assay [3], 102% (inactive); in assay [4], 86.8% (inactive); in assay [5] it was 107% (inactive); in assay [6] (setting [9]), 92.2%; in assay [6] (setting [10]), 107%. Also, in assay [2], the Her2 level was 87.5% (inactive). For the same compound, in assay [6] (H69AR cells + 2 uM doxorubicin), the differential viability (reversal) is 15.3% (inactive). The inhibition was -5.87% (inactive) in assay [7] and 5.32% (inactive) in assay [8].

`Cc1nc2sc(C(c3cccc(F)c3)N3CCOCC3)c(O)n2n1` (stereo not given): the viability was 117% in assay [1]; 117% (inactive) in assay [3]; 90.8% (inactive) in assay [4]; 94.7% (inactive) in assay [5]; 87% in assay [6] (setting [9]); 94.7% in assay [6] (setting [10]). Moreover, the Her2 level in assay [2] is 93.5% (inactive). The differential viability (reversal) in assay [6] (H69AR cells + 2 uM doxorubicin) is 7.72% (inactive). Further, the values for the inhibition in assay [7] and in assay [8] were -4.79% (inactive) and -3.65% (inactive), respectively.

As to `CCC(=O)N1CCc2cc(S(=O)(=O)CCC(=O)Nc3ccc(C)c(F)c3)ccc21`, the viability was 100% in assay [1]; 100% (inactive) in assay [3]; 91.6% (inactive) in assay [4]; 83.3% (inactive) in assay [5]; 81.1% in assay [6] (setting [9]); 83.3% in assay [6] (setting [10]). The Her2 level in assay [2] was 98.5% (inactive). Also, the differential viability (reversal) in assay [6] (H69AR cells + 2 uM doxorubicin) was 2.27% (inactive). Moreover, the values for the inhibition in assay [7] and in assay [8] were -4% (inactive) and 1.8% (inactive), respectively.

`CCOc1c(C)cc2[nH]c(CCC(=O)O)nc2c1C`: the viability in assay [1] was 123%; in assay [3], 123% (inactive); in assay [4], 95.4% (inactive); in assay [5] it was 93.2% (inactive); in assay [6] (setting [9]), 94.3%; in assay [6] (setting [10]), 93.2%. Further, the Her2 level in assay [2] is 103% (inactive). Further, in assay [6] (H69AR cells + 2 uM doxorubicin), the differential viability (reversal) is -1.08% (inactive). The inhibition is -6.58% (inactive) in assay [7] and 14.4% (inactive) in assay [8].

On to `CCOc1ccccc1NC(=O)N1C2CCCC1CC(NC(=O)C1CC1)C2` (stereo not given), for which the viability was 102% in assay [1]; 102% (inactive) in assay [3]; 107% (inactive) in assay [4]; 96.8% (inactive) in assay [5]; 90% in assay [6] (setting [9]); 96.8% in assay [6] (setting [10]). Also, the Her2 level in assay [2] is 95% (inactive). The differential viability (reversal) in assay [6] (H69AR cells + 2 uM doxorubicin) is 6.77% (inactive). The inhibition is -6% (inactive) in assay [7] and 2.58% (inactive) in assay [8].

Take `CCOC(=O)N1CCN(c2cc3nccnc3cc2F)CC1`: the viability in assay [1] was 114%; in assay [3] it was 114% (inactive); in assay [4], 84.5% (inactive); in assay [5] it was 99.3% (inactive); in assay [6] (setting [9]), 93.7%; in assay [6] (setting [10]) it was 99.3%. In assay [2], the Her2 level was 92% (inactive). Besides, the differential viability (reversal) in assay [6] (H69AR cells + 2 uM doxorubicin) is 5.61% (inactive). Also, the inhibition in assay [7] is -7.03% (inactive); in assay [8], -4.17% (inactive).

With `CC(=O)N1CCN(C(=O)COc2ccc(Br)cc2)CC1`, the viability in assay [1] is 108%; in assay [3], 108% (inactive); in assay [4], 113% (inactive); in assay [5], 105% (inactive); in assay [6] (setting [9]), 84.6%; in assay [6] (setting [10]), 105%. In assay [2], the Her2 level was 92.5% (inactive). In assay [6] (H69AR cells + 2 uM doxorubicin), the differential viability (reversal) was 20.5% (inactive). Also, the inhibition in assay [7] was -2.03% (inactive); in assay [8], 0.16% (inactive).

As for `O=C(CCOc1ccccc1)NCc1ccccc1`, the viability in assay [1] was 122%; in assay [3], 122% (inactive); in assay [4] it was 89.9% (inactive); in assay [5], 89.6% (inactive); in assay [6] (setting [9]), 90%; in assay [6] (setting [10]), 89.6%. The Her2 level in assay [2] was 102% (inactive). Also, the differential viability (reversal) in assay [6] (H69AR cells + 2 uM doxorubicin) was -0.41% (inactive). In addition, the inhibition in assay [7] is 4.03% (inactive); in assay [8], 28.9% (inactive).

`CCN1CCN(S(=O)(=O)c2ccc(S(=O)(=O)N(CC)Cc3ccccc3)cc2)CC1`: the viability in assay [1] is 98%; in assay [3], 98% (inactive); in assay [4] it was 82.1% (inactive); in assay [5], 91.9% (inactive); in assay [6] (setting [9]), 99%; in assay [6] (setting [10]), 91.9%. Moreover, in assay [2], the Her2 level is 94% (inactive). For the same compound, the differential viability (reversal) in assay [6] (H69AR cells + 2 uM doxorubicin) is -7.05% (inactive). Besides, the inhibition in assay [7] was -4.27% (inactive); in assay [8], -1.13% (inactive).

With `Cc1cc(C)c2c(CC(=O)NCc3ccco3)coc2c1`, the viability was 94% in assay [1]; 94% (inactive) in assay [3]; 71.3% (inactive) in assay [4]; 91.1% (inactive) in assay [5]; 89.8% in assay [6] (setting [9]); 91.1% in assay [6] (setting [10]). In addition, the Her2 level in assay [2] is 81.5% (inactive). Also, in assay [6] (H69AR cells + 2 uM doxorubicin), the differential viability (reversal) was 1.32% (inactive). The figures for the inhibition in assay [7] and in assay [8] were -6.27% (inactive) and -6.03% (inactive), respectively.

As for `Cc1ccc(-c2nc(=S)c3c(n2Cc2ccco2)CCCC3)cc1`, the viability in assay [1] is 79%; in assay [3], 79% (inactive); in assay [4], 86.9% (inactive); in assay [5], 10.3% (active); in assay [6] (setting [9]) it was 10.6%; in assay [6] (setting [10]), 10.3%. Moreover, the Her2 level in assay [2] is 79% (inactive). Moreover, in assay [6] (H69AR cells + 2 uM doxorubicin), the differential viability (reversal) was -0.31% (inactive). In addition, the inhibition in assay [7] is -1.47% (inactive); in assay [8], -5.32% (inactive).

In the case of `O=S(=O)(Nc1ccccn1)c1ccc(Oc2ccccc2)cc1`, the viability in assay [1] is 88%; in assay [3], 88% (inactive); in assay [4], 87.8% (inactive); in assay [5], 98.8% (inactive); in assay [6] (setting [9]), 88.3%; in assay [6] (setting [10]), 98.8%. In assay [2], the Her2 level is 87.5% (inactive). Also, the differential viability (reversal) in assay [6] (H69AR cells + 2 uM doxorubicin) is 10.5% (inactive). Moreover, the inhibition in assay [7] is -2.57% (inactive); in assay [8], -1.11% (inactive).

Take `O=C(C1CCC(N2C(=O)C3CC=CCC3C2=O)CC1)N1CCCCC1` (stereo not given): the viability in assay [1] is 75.5%; in assay [3], 75.5% (inactive); in assay [4] it was 96.3% (inactive); in assay [5], 91.8% (inactive); in assay [6] (setting [9]) it was 83.7%; in assay [6] (setting [10]) it was 91.8%. Moreover, in assay [2], the Her2 level was 113% (inactive). Besides, the differential viability (reversal) in assay [6] (H69AR cells + 2 uM doxorubicin) is 8.11% (inactive). In addition, the inhibition in assay [7] was 0.64% (inactive); in assay [8], -5.83% (inactive).

`CS(=O)(=O)N1CCN(c2ccccc2NC(=O)c2cccs2)CC1`: the viability in assay [1] was 99.5%; in assay [3], 99.5% (inactive); in assay [4], 108% (inactive); in assay [5], 91.3% (inactive); in assay [6] (setting [9]) it was 96.3%; in assay [6] (setting [10]), 91.3%. Also, the Her2 level in assay [2] was 100% (inactive). For the same compound, the differential viability (reversal) in assay [6] (H69AR cells + 2 uM doxorubicin) is -5% (inactive). The values for the inhibition in assay [7] and in assay [8] were -1.17% (inactive) and 1% (inactive), respectively.

`COc1ccc(-n2c(Cc3cccn3C)nnc2SCC(=O)Nc2cccc(OC)c2)cc1`: the viability in assay [1] is 106%; in assay [3], 106% (inactive); in assay [4] it was 80.9% (inactive); in assay [5] it was 98% (inactive); in assay [6] (setting [9]) it was 97.1%; in assay [6] (setting [10]), 98%. In addition, in assay [2], the Her2 level is 97.5% (inactive). Moreover, the differential viability (reversal) in assay [6] (H69AR cells + 2 uM doxorubicin) was 0.895% (inactive). In addition, the inhibition is 1.79% (inactive) in assay [7] and 0% (inactive) in assay [8].

On to `CC(=O)c1cnc2cc(-c3ccccc3)nn2c1C`, for which the viability in assay [1] was 91.5%; in assay [3] it was 91.5% (inactive); in assay [4], 91.4% (inactive); in assay [5], 103% (inactive); in assay [6] (setting [9]), 83.1%; in assay [6] (setting [10]), 103%. Besides, the Her2 level in assay [2] was 110% (inactive). Also, the differential viability (reversal) in assay [6] (H69AR cells + 2 uM doxorubicin) is 19.5% (inactive). Besides, the inhibition is 0% (inactive) in assay [7] and -10.7% (inactive) in assay [8].
